This assay in a line: broad binding selectivity at GPCRs, channels, transporters – biochemical, Ricerca panel, selectivity assay, profiling panel (AID 623932). The note with it: Ricerca radioligand binding panel, % inhibition, at 10 µM, stronger effect = higher value. In outline: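 material = panel of radioligand binding assays across multiple targets | read-out = percent decrease in target-selective radioligand binding by compound | benchmarks = reference standards in each assay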

This is an account of results in PubChem BioAssay AID623932 (Vanderbilt High Throughput Screening Facility, 2012).

Activity calls are given as the source filed them.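 The calls were made as follows: active = at one tested dose, specific binding or response inhibited over 50%; inactive = the rest.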

With `Cc1cc(NC(=O)Nc2ccc(F)c(F)c2)n(-c2ccccc2)n1`, the inhibition was 60% (inactive). In addition, where the note is “NMDA binding inhibition”, the inhibition was found to be 21%. Also, the inhibition (measured here: 5-HT2B binding inhibition) is 46%. Moreover, under “measured here: DAT binding inhibition”, the inhibition was determined as 12%. Also, the inhibition (measured here: GABA-A flunitrazepam binding inhibition) was 24%. This molecule also returned an inhibition (measured here: GABA-A muscimol binding inhibition) of 49%. The molecule also gave an inhibition (measured here: NET binding inhibition) of 15%. Under “measured here: NPY Y1 binding inhibition”, this molecule displayed an inhibition of 24%. Under “measured here: P2X binding inhibition”, the inhibition was 16%. For the setting “measured here: dopamine D2S binding inhibition”, this molecule displayed an inhibition of 16%. For the setting “measured here: hERG binding inhibition”, this molecule registered an inhibition of 10%. The molecule further returned an inhibition (measured here: imidazoline I2 binding inhibition) of 20%. Besides, the inhibition (measured here: mu opioid binding inhibition) is 21%.

The term inhibition denotes the share of the control response that was lost under treatment.
